Measured values published in ChEMBL document CHEMBL4028904, “Discovery of a Novel Series of Tankyrase Inhibitors by a Hybridization Approach” (J Med Chem, 2017).
Values after ≈ are worked out from the molar mass of the structure shown.

What was measured:
[1] = test system: COLO 320DM; assay: Antitumor activity against human COLO320DM cells xenografted in nude Balb/c mouse assessed as tumor growth inhibition at 15 mg/kg, po administered qd for 10 days measured on days 12, 17 and 21 post last dose; assay type: functional; conditions: 240 h, read-out: TGI
Summary of the method: (§1)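 Tumor-bearing mice were randomized 2 days after inoculation into four groups: vehicle (1% starch, n = 4) and 15, 30 or 60 mg/kg (n = 5 each). Dosing was oral, once daily, for 10 days. Tumor size was measured by caliper on days 12, 17 and 21. Values are tumor volume reduction relative to vehicle-treated controls.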

[2] = test system: Mus musculus; assay: Toxicity in immunocompetent BDF1 mouse allografted with mouse P388 cells assessed as body weight change at 15 to 30 mg/kg, po administered qd for 10 days measured on day 12 post last dose; assay type: organism-based; conditions: in vivo, 240 h
[3] = Kinetic solubility of the compound in PBS buffer at pH 7.4 at 25 degC after 2 hrs; assay type: physicochemical; conditions: read-out: Kinetic_solubility
[4] = Cmax in ICR mouse at 5 mg/kg, po measured up to 24 hrs postdose; assay type: ADME, organism-based; design: dose 5 mg/kg, route oral; conditions: in vivo
[5] = target: Poly [ADP-ribose] polymerase 1 (Homo sapiens, UniProt P09874); assay: Inhibition of recombinant human PARP1 expressed in Escherichia coli using NAD+ as substrate after 10 mins by fluorescence assay
[6] = target: Protein mono-ADP-ribosyltransferase PARP15 (Homo sapiens, UniProt Q460N3); assay: Inhibition of human PARP15 using NAD+ as substrate by fluorescence assay
[7] = target: Protein mono-ADP-ribosyltransferase PARP10 (Homo sapiens, UniProt Q53GL7); assay: Inhibition of human PARP10 using NAD+ as substrate by fluorescence assay
[8] = target: Protein mono-ADP-ribosyltransferase PARP12 (Homo sapiens, UniProt Q9H0J9); assay: Inhibition of human PARP12 using NAD+ as substrate by fluorescence assay
[9] = target: Protein mono-ADP-ribosyltransferase PARP16 (Homo sapiens, UniProt Q8N5Y8); assay: Inhibition of human PARP16 using NAD+ as substrate by fluorescence assay
[10] = target: Maternal embryonic leucine zipper kinase (Homo sapiens) (UniProt Q14680); assay: Inhibition of MELK (unknown origin) at 10 uM after 60 mins in presence of [gamma-33P]-ATP by microplate scintillation counting
Summary of the method: (§2)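 A panel of 320 wild-type protein kinases was screened with the compound at 10 μM. Activity is reported as percent inhibition.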

[11] = target: cGMP-dependent protein kinase 1 (Homo sapiens) (UniProt Q13976); assay: Inhibition of PRKG1 (unknown origin) at 10 uM after 60 mins in presence of [gamma-33P]-ATP by microplate scintillation counting; summary of the method: as §2
[12] = target: Serine/threonine-protein kinase 16 (Homo sapiens) (UniProt O75716); assay: Inhibition of TSF1 (unknown origin) at 10 uM after 60 mins in presence of [gamma-33P]-ATP by microplate scintillation counting; summary of the method: as §2
[13] = test system: Liver; assay: Intrinsic clearance in human liver microsomes at 3 uM incubated up to 45 mins in presence of NADPH by LC-MS/MS analysis; assay type: ADME, microsome; conditions: 0.75 h
[14] = Intrinsic clearance in human hepatocytes assessed per million cells at 3 uM measured up to 120 mins by LC-MS/MS analysis; assay type: ADME, cell-based, Hepatocyte; conditions: read-out: CLH
[15] = Apparent permeability across apical to basolateral side in MDCK cells expressing human MDR1 at 10 uM after 2 hrs by LC/MS/MS analysis; assay type: ADME, cell-based, Canis lupus familiaris; conditions: dog
[16] = Apparent permeability across basolateral to apical side in MDCK cells expressing human MDR1 at 10 uM after 2 hrs by LC/MS/MS analysis; assay type: ADME, cell-based, Canis lupus familiaris; conditions: dog
[17] = target: Cytochrome P450 3A4 (Homo sapiens, UniProt P08684); assay: Inhibition of CYP3A4 in human liver microsomes using midazolam as substrate after 30 mins by LC-MS/MS analysis; assay type: ADME
[18] = target: Cytochrome P450 2C19 (Homo sapiens, UniProt P33261); assay: Inhibition of CYP2C19 in human liver microsomes using mephenytoin as substrate after 30 mins by LC-MS/MS analysis; assay type: ADME
[19] = target: Cytochrome P450 2D6 (Homo sapiens, UniProt P10635); assay: Inhibition of CYP2D6 in human liver microsomes using dextromethorphan as substrate after 30 mins by LC-MS/MS analysis; assay type: ADME
[20] = Inhibition of CYP1A in human liver microsomes using ethoxyresorufin as substrate after 30 mins by LC-MS/MS analysis; assay type: ADME
[21] = Oral bioavailability in ICR mouse at 5 mg/kg measured up to 24 hrs postdose; assay type: ADME, organism-based; conditions: in vivo
[22] = AUC (0 to t) in ICR mouse at 5 mg/kg, po measured up to 24 hrs postdose; assay type: ADME, organism-based; design: time < 24 hr, dose 5 mg/kg, route oral; conditions: in vivo
[23] = AUC (0 to t) in Sprague-Dawley rat at 14 mg/kg, po measured up to 24 hrs postdose; assay type: ADME, organism-based; design: time < 24 hr, dose 14 mg/kg, route oral; conditions: in vivo
[24] = Oral bioavailability in Beagle dog at 7 mg/kg measured up to 24 hrs postdose; assay type: ADME, organism-based, Canis lupus familiaris; conditions: in vivo
[25] = Cmax in Beagle dog at 7 mg/kg, po measured up to 24 hrs postdose; assay type: ADME, organism-based, Canis lupus familiaris; design: dose 7 mg/kg, route oral; conditions: in vivo
[26] = test system: Canis familiaris; assay: Clearance in Beagle dog at 7 mg/kg, po measured up to 24 hrs postdose; assay type: ADME, organism-based, Canis lupus familiaris; conditions: in vivo
[27] = Drug excretion in Sprague-Dawley rat urine at 7 mg/kg, iv or 14 mg/kg, po measured up to 24 hrs by LC-MS/MS; assay type: ADME, organism-based; conditions: in vivo
[28] = Drug excretion in Sprague-Dawley rat feces at 7 mg/kg, iv or 14 mg/kg, po measured up to 24 hrs by LC-MS/MS; assay type: ADME, organism-based; conditions: in vivo
[29] = test system: COLO 320DM; assay: Antitumor activity against human COLO320DM cells xenografted in nude Balb/c mouse assessed as tumor growth inhibition at 60 mg/kg, po administered qd for 10 days measured on days 12, 17 and 21 post last dose; assay type: functional; conditions: 240 h, read-out: TGI; summary of the method: as §1
[30] = test system: P388; assay: Antitumor activity against mouse P388 cells allografted in immunocompetent BDF1 mouse assessed as tumor growth inhibition at 15 mg/kg, po administered qd for 10 days measured on day 12 post last dose; assay type: functional; conditions: read-out: TGI
Summary of the method: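 Immunocompetent BDF1 (DBA2 × C57Bl6j) mice were implanted with p388 cells and randomized after 2 days into vehicle (1% starch, n = 6) and two treatment groups (n = 5 each). Dosing was oral, once daily, for 10 days. Tumor size was measured by caliper at the end. Values are tumor size reduction relative to vehicle control.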

[31] = test system: Mus musculus; assay: Toxicity in immunocompetent BDF1 mouse allografted with mouse P388 cells assessed as animal discomfort at 15 to 30 mg/kg, po administered qd for 10 days measured on day 12 post last dose; assay type: organism-based; conditions: in vivo, 240 h
[32] = test system: Mus musculus; assay: Toxicity in immunodeficient nude Balb/c mouse xenografted with human COLO320DM cells assessed as animal discomfort at 15 to 60 mg/kg, po administered qd for 10 days measured on days 12, 17 and 21 post last dose; conditions: in vivo, 240 h
[33] = test system: Mus musculus; assay: Toxicity in immunodeficient nude Balb/c mouse xenografted with human COLO320DM cells assessed as body weight change at 15 to 60 mg/kg, po administered qd for 10 days measured on days 12, 17 and 21 post last dose; conditions: in vivo, 240 h

Sequence of Cytochrome P450 2C19 (P33261 whole entry): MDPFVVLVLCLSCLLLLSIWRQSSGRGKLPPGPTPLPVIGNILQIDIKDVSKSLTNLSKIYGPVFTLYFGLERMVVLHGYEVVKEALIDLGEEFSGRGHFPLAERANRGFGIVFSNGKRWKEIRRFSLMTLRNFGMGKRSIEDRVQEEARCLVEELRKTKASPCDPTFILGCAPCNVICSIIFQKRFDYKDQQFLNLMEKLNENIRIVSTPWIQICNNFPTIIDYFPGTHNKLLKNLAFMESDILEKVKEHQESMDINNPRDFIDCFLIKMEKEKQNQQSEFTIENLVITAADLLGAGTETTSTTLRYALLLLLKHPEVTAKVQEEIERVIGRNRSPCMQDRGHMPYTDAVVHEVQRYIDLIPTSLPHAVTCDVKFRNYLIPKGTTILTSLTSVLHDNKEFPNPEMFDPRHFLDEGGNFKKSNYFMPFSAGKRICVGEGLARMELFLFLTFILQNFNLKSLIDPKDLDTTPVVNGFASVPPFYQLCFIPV
Sequence of cGMP-dependent protein kinase 1 (Homo sapiens) (Q13976 whole entry): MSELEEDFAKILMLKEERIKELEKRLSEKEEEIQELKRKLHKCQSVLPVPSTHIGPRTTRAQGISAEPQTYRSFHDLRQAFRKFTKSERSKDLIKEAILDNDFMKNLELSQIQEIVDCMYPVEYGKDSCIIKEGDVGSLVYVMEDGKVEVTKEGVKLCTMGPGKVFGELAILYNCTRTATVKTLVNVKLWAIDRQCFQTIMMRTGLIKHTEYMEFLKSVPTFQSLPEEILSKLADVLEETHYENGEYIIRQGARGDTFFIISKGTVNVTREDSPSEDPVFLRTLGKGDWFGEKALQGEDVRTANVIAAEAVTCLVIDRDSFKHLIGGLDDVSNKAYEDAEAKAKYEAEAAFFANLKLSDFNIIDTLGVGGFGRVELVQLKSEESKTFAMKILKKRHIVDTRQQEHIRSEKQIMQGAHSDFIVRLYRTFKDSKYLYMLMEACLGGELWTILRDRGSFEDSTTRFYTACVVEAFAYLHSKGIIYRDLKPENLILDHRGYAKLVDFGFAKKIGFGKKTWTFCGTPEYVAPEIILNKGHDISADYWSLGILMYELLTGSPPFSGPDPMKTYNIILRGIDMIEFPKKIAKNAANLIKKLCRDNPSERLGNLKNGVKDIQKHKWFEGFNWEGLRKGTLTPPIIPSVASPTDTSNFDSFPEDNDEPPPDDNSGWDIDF
Sequence of Cytochrome P450 3A4 (P08684 whole entry): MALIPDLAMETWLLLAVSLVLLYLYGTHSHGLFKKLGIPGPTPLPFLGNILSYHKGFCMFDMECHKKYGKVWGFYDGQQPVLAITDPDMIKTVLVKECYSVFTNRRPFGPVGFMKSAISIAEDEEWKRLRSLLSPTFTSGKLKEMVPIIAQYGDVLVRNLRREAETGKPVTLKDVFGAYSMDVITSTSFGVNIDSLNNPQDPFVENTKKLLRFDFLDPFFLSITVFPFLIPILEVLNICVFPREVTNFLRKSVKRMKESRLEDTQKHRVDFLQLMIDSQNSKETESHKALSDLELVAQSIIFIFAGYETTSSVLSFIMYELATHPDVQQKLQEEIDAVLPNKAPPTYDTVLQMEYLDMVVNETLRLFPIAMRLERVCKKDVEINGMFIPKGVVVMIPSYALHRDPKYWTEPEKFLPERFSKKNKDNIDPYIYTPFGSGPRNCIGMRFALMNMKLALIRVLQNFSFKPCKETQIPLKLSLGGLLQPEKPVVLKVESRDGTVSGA
Sequence of Protein mono-ADP-ribosyltransferase PARP10 (Q53GL7 whole entry): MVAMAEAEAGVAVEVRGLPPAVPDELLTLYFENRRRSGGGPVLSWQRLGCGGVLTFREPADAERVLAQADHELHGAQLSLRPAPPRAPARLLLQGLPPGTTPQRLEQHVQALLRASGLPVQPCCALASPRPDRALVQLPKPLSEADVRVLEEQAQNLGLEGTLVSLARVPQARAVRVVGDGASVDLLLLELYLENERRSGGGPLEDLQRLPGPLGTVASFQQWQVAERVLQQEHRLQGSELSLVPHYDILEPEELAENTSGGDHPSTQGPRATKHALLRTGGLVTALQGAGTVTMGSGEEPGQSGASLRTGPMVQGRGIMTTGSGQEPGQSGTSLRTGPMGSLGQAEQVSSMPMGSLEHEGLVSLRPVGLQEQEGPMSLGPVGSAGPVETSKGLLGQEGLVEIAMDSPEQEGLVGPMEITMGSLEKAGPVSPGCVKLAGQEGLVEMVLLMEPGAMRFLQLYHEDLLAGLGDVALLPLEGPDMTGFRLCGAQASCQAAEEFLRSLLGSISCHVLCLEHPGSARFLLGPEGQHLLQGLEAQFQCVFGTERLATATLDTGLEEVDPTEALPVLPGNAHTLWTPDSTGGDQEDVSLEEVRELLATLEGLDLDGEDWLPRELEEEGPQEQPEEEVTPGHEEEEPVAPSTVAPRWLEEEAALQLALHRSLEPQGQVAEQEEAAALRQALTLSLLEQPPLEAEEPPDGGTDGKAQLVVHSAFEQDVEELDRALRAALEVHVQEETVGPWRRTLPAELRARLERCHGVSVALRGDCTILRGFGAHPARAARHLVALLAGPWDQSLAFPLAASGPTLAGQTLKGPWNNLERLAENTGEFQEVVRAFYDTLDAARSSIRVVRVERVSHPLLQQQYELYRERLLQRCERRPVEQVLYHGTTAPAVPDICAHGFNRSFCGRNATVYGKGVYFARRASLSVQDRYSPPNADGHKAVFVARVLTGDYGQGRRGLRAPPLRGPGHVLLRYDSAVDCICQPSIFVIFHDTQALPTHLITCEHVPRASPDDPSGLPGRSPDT
Sequence of Cytochrome P450 2D6 (P10635 whole entry): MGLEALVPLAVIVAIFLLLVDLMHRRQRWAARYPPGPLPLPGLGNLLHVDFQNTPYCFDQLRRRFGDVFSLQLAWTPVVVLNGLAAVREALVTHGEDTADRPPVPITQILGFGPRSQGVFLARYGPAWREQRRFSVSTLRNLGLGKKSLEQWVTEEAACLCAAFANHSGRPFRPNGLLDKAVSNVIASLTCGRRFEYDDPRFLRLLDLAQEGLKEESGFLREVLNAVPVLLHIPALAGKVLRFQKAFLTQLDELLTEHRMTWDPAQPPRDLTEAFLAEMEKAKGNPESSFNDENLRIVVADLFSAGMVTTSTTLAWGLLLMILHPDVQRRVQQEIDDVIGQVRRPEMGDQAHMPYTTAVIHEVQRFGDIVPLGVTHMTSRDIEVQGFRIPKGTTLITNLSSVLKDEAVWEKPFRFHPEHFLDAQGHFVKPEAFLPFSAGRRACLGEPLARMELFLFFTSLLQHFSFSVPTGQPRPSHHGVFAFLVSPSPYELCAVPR
Sequence of Protein mono-ADP-ribosyltransferase PARP16 (Q8N5Y8 whole entry): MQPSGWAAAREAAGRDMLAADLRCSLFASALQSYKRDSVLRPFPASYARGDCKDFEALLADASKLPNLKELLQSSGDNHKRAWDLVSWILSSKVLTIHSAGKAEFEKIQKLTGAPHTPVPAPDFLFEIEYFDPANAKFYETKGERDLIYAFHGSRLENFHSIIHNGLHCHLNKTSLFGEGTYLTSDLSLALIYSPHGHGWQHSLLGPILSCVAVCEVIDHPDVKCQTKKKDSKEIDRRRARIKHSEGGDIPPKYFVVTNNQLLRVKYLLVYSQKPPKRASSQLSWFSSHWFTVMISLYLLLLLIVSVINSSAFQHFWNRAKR
Sequence of Poly [ADP-ribose] polymerase 1 (P09874 whole entry): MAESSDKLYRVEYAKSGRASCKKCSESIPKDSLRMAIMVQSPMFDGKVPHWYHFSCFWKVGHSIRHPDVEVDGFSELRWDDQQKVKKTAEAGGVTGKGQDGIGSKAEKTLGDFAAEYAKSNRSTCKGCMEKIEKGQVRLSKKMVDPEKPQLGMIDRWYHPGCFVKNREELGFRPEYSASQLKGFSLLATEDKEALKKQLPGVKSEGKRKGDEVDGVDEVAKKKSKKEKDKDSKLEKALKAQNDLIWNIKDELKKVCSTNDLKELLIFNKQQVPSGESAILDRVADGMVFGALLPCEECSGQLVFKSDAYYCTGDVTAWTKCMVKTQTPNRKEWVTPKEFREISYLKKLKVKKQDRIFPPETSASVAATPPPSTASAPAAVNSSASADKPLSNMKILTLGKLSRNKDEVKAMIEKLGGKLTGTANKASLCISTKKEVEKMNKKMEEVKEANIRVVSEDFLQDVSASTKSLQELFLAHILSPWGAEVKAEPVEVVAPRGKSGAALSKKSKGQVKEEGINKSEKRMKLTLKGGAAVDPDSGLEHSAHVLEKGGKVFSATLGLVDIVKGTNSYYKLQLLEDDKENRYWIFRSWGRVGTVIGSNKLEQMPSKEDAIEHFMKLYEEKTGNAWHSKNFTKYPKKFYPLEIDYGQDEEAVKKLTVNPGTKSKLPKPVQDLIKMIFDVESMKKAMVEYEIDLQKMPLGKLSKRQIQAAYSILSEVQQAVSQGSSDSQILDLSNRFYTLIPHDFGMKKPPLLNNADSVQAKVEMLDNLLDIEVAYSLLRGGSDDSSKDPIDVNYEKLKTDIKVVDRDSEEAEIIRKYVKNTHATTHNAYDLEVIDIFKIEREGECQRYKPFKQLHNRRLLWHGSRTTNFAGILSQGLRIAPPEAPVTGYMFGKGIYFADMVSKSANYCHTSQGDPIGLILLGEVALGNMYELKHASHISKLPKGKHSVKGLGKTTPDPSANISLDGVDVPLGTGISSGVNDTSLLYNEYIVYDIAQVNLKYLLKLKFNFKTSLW
Sequence of Serine/threonine-protein kinase 16 (Homo sapiens) (O75716 whole entry): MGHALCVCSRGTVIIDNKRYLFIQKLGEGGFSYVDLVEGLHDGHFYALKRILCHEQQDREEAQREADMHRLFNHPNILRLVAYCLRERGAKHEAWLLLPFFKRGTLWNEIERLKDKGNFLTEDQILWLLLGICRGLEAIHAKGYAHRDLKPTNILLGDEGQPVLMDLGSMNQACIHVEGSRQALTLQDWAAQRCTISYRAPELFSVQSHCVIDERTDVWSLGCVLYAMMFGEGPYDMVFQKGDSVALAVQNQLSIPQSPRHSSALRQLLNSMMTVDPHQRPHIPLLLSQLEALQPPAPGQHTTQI

N#Cc1ccc2c(c1)[nH]c(=O)n2[C@H]1C[C@H](c2nnc(-c3ccncn3)n2-c2ccccc2Cl)C1
inhibition in vivo at 15 mg/kg [1]: 53%
Activity [2]: Non-Toxic
solubility kinetic at 2 h [3]: 31.2 µM (≈ 14.6 µg/mL)
Cmax [4]: 124 ng/mL
IC50 [5]: > 100 µM
IC50 [6]: > 10 µM
IC50 [7]: > 10 µM
IC50 [8]: > 10 µM
IC50 [9]: > 10 µM
inhibition [10]: 70%
inhibition [11]: 66%
inhibition [12]: 52%
CLH [13]: 14.8 µL/min/mg
hepatocyte CLint at 3 µM [14]: 6.44 µL/min/1e6 cells
Papp [15]: 5.3 ×10⁻⁷ cm/s
Papp [16]: 28.2 ×10⁻⁷ cm/s
IC50 [17]: 1.3 µM
IC50 [18]: > 25 µM
IC50 [19]: > 25 µM
IC50 [20]: > 25 µM
bioavailability [21]: 47%
AUC(0-t) at 24 h [22]: 145 ng·h/mL
AUC(0-t) at 24 h [23]: 2760 ng·h/mL
bioavailability [24]: 91%
Cmax [25]: 5850 ng/mL
clearance [26]: 2.33 mL/min/kg
Drug excretion [27]: Metabolite_Notdetected
Drug excretion [28]: Metabolite_Notdetected
inhibition in vivo at 60 mg/kg [29]: 63%
inhibition in vivo at 15 mg/kg [30]: 32%
Activity [31]: Non-Toxic
Activity [32]: Non-Toxic
Activity [33]: Non-Toxic
